Converted amounts (≈) assume the structure as drawn.
How the values were obtained:
HL-60 [1] = test: Cytotoxicity was assessed using adriamycin-resistant human leukemic cell line HL60/ADR; format: functional, cell-based
Method in brief: (§1)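 Modified tetrazolium dye reduction viability assay on log-phase cells seeded at 6.7 × 10^4 cells/well in RPMI 1640 with L-glutamine and 10% FBS, cultured with compounds. HL60/ADR overexpresses MRP but not Pgp; HL60/Vinc overexpresses Pgp but not MRP. IC50 values are averages of 2 determinations from a single experiment.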

HL-60 [2] = test: Cytotoxicity was assessed using drug-sensitive human leukemic cell line HL60/S; format: functional, cell-based
Method in brief: (§2)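 Viability was read by a modified tetrazolium dye reduction method. Cells were harvested in logarithmic growth and seeded at 6.7 × 10^4 cells/well. They were grown in RPMI 1640 with L-glutamine and 10% FBS and cultured with the compounds. The IC50 was taken as the read-out.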

HL-60 [3] = test: Resistance factor was determined using the ratio of (IC50) of drug resistance cells/drug sensitive cells in HL60/ADR cell line; format: functional, Homo sapiens
Method in brief: (§3)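 Resistance factor = IC50 in the drug-resistant line (HL60/ADR, which overexpresses MRP, or HL60/Vinc, which overexpresses Pgp) divided by IC50 in the drug-sensitive cells. IC50s came from the tetrazolium dye reduction viability assay, as averages of 2 determinations in a single experiment.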

HL-60 [4] = test: Relative potency compared to cytotoxicity against HL60/S cell line of etoposide; format: functional, Homo sapiens
Method in brief: (§4)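 Relative potency compares each compound with etoposide, the reference, using IC50s from the same modified tetrazolium dye reduction viability assay. Cells were seeded at 6.7 × 10^4 cells/well in RPMI 1640 with L-glutamine and 10% FBS.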

HL-60 [5] = test: Resistance factor was determined using the ratio of (IC50) of drug resistance cells/drug sensitive cells in HL60/Vinc cell line; format: functional, Homo sapiens; method in brief: as §3
CCRF-CEM [6] = test: Relative potency compared to cytotoxicity against CCRF-CEM cell line of etoposide; format: functional, Homo sapiens; method in brief: as §4
HL-60 [7] = test: Cytotoxicity was assessed using vincristine-resistant human leukemic cell line HL60/Vinc; format: functional, cell-based; method in brief: as §1
CCRF-CEM [8] = test: Cytotoxicity was assessed using human leukemic cell line CCRF-CEM; format: functional, cell-based; method in brief: as §2
CCRF-CEM [9] = test: Relative potency in comparison to etoposide; format: functional, Homo sapiens; method in brief: as §4
[10] = Homo sapiens, HL-60, read-out: IC50

| SMILES | IC50 (HL-60 [1]; [10]) [µg/mL] | IC50 (HL-60 [2]; [10]) [µg/mL] | RF (HL-60 [3]) | Relative potency (HL-60 [4]) | RF (HL-60 [5]) | Relative potency (CCRF-CEM [6]) | IC50 (HL-60 [7]) [µg/mL] | IC50 (CCRF-CEM [8]) [µg/mL] | IC50 (HL-60 [2]; hl-60) [µg/mL] | IC50 (HL-60 [1]; hl-60) [µg/mL] | Relative potency (CCRF-CEM [9]) |
| --- | --- | --- | --- | --- | --- | --- | --- | --- | --- | --- | --- |
| COc1cc([C@H]2c3cc4c(cc3C[C@H]3COC[C@@H]32)OCO4)cc(OC)c1OC | 4.86 (≈ 12.6 µM) | 7.09 (≈ 18.5 µM) | 0.7 | 0.23 | 0.4 | 0.14 | 3.06 (≈ 7.96 µM) | 8.15 (≈ 21.2 µM) | – | – | – |
| COc1ccc([C@@H]2c3cc(OC)c(OC)cc3C[C@H]3COC[C@@H]32)cc1OC | 23.3 (≈ 63 µM) | – | 0.2 | 0.01 | 0.3 | 0.03 | 36.1 (≈ 97.4 µM) | 38.5 (≈ 104 µM) | 117.178 (≈ 316 µM) | – | – |
| COc1ccc([C@H]2c3cc(OC)c(OC)cc3C[C@H]3COC[C@@H]32)cc1OC | 26.1 (≈ 70.3 µM) | 36.3 (≈ 97.9 µM) | 0.7 | 0.05 | 0.4 | 0.05 | 14.7 (≈ 39.8 µM) | 21.9 (≈ 59 µM) | – | – | – |
| COc1cc2c(cc1OC)C(c1cc(OC)c(OC)c(OC)c1)[C@H]1COC[C@@H]1C2 (some centres not stated) | 0.362 (≈ 0.904 µM) | 0.533 (≈ 1.33 µM) | 0.7 | 3.08 | 0.6 | 2.4 | 0.314 (≈ 0.784 µM) | 0.47 (≈ 1.17 µM) | – | – | – |
| COc1cc([C@@H]2c3cc4c(cc3C[C@H]3COC[C@@H]32)OCO4)cc(OC)c1OC | 0.019 (≈ 0.0494 µM) | 0.03 (≈ 0.078 µM) | 0.6 | 54.8 | 0.5 | 27 | 0.015 (≈ 0.039 µM) | 0.043 (≈ 0.112 µM) | – | – | – |
| COc1cc([C@@H]2c3cc4c(cc3[C@@H](O[C@@H]3O[C@@H]5CO[C@@H](C)O[C@H]5[C@H](O)[C@H]3O)[C@H]3COC(=O)[C@H]23)OCO4)cc(OC)c1O [ETOPOSIDE] | – | 1.64 (≈ 2.79 µM) | 33 | – | 11 | – | 18.1 (≈ 30.7 µM) | 1.15 (≈ 1.95 µM) | – | 54.94 (≈ 93.3 µM) | 1 |

Reference: ChEMBL document CHEMBL1134605, “Cytotoxic responses to aromatic ring and configurational variations in alpha-conidendrin, podophyllotoxin, and sikkimotoxin derivatives” (J Med Chem, 2001)
